Results taken from ChEMBL document CHEMBL1151960, “(Nitrooxyacyloxy)methyl esters of aspirin as novel nitric oxide releasing aspirins” (J Med Chem, 2009).

Assays:
[1] = system: Aorta; assay: Vasodilatory activity in Wistar rat endothelium-denuded thoracic aortic ring assessed as inhibition of phenylephrine-induced contraction […]; assay type: functional, tissue-based
In short: (§1)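 Endothelium-denuded rat aorta strips are precontracted with phenylephrine. At the plateau, cumulative concentrations of test agent in DMSO are added. Relaxation is recorded isometrically and reported as EC50 ± SEM (μM). In a separate series, 1 μM ODQ is added 5 min before contraction, giving at least 30 min of preincubation before the vasodilator. At least five experiments.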

[2] = system: Aorta; assay: Vasodilatory activity in Wistar rat endothelium-denuded thoracic aortic ring assessed as inhibition of phenylephrine-induced contraction at 100 uM preincubated for 30 mins before phenylephrine addition in presence of 1 uM 1H-[1,2,4]oxadiazolo[4,3-a]quinoxalin-1-one; assay type: functional; design: scale not given: the % may be the effect or the level left
[3] = Chemical stability in acidic medium at pH 1 assessed as unchanged drug level at 0.5 mM after 3 hrs by RP-HPLC analysis; assay type: physicochemical; settings: read-out: Stability
In short: (§2)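 A 0.5 mM acetonitrile solution (2 mL) is diluted to 10 mL with HCl (pH 1.0) or 50 mM phosphate buffer (pH 7.4) and held at 37 ± 0.5 °C. Aliquots are taken over time for RP-HPLC (C18 column, acetonitrile/water gradient with 0.1% TFA). Performed in triplicate.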

[4] = Chemical stability in phosphate buffer at pH 7.4 assessed as unchanged drug level at 0.5 mM after 3 hrs by RP-HPLC analysis; assay type: physicochemical; settings: read-out: Stability; in short: as §2
[5] = Metabolic stability in human serum assessed as half life at 250 uM by RP-HPLC analysis; assay type: ADME, cell-free
[6] = system: Serum; assay: Metabolic stability in human serum assessed as maximal amount of aspirin released at 250 uM by RP-HPLC analysis; assay type: ADME, cell-free
[7] = (§3) Antiaggregatory activity in human platelet rich plasma assessed as inhibition of collagen-induced platelet aggregation preincubated 10 mins before collagen challenge; assay type: functional
In short: (§4)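 Platelet-rich plasma from citrated blood spun at 210g for 20 min. Compound in 0.5% DMSO vehicle preincubated 10 min, then submaximal collagen (0.8–1.5 μg/mL). Light-transmission aggregometry with stirring at 1000 rpm, 37 °C, recorded for 10 min. Read-out is % inhibition versus vehicle control; IC50 by nonlinear regression, else % inhibition at 300 μM top concentration. At least five experiments.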

[8] = system: Platelet; assay: as §3; assay type: functional; in short: as §4
[9] = system: Aorta; assay: Vasodilatory activity in Wistar rat endothelium-denuded thoracic aortic ring assessed as inhibition of phenylephrine-induced contraction at 30 uM preincubated for 30 mins before phenylephrine addition in presence of 1 uM 1H-[1,2,4]oxadiazolo[4,3-a]quinoxalin-1-one; assay type: functional; design: scale not given: the % may be the effect or the level left
[10] = system: Aorta; assay: Vasodilatory activity in Wistar rat endothelium-denuded thoracic aortic ring assessed as inhibition of phenylephrine-induced contraction preincubated for […] in presence of 1 uM 1H-[1,2,4]oxadiazolo[4,3-a]quinoxalin-1-one; assay type: functional, tissue-based; in short: as §1
[11] = Antiaggregatory activity in human platelet rich plasma assessed as inhibition of collagen-induced platelet aggregation at 300 uM preincubated 10 mins before collagen challenge; assay type: functional; in short: as §4

| Structure (SMILES) | Activity [1] | EC50 [1] [µM] | Activity [2] [%] | remaining at 3 h, 500 µM [3] [%] | remaining at 3 h, 500 µM [4] [%] | half-life at 250 µM [5] [min] | Activity [6] [%] | IC50 [7] [µM] | Activity [8] | Activity [9] [%] | EC50 [10] [µM] | inhibition at 300 µM [11] [%] |
| --- | --- | --- | --- | --- | --- | --- | --- | --- | --- | --- | --- | --- |
| O=C(O)c1ccc([S+]([O-])CCCO[N+](=O)[O-])cc1 (stereo not drawn) | Dose-dependent effect | 6 | <50 | – | – | – | – | – | – | – | – | – |
| CC(=O)Oc1ccccc1C(=O)OCOC(=O)c1ccc(OCCCO[N+](=O)[O-])cc1 | Dose-dependent effect | 0.017 | – | 99 | 99 | 3.4 | 39.8 | 138 | Dose-dependent effect | <50 | – | – |
| O=C(O)CCCCCO[N+](=O)[O-] | Dose-dependent effect | 8.3 | <50 | – | – | – | – | – | – | – | – | – |
| CC(=O)Oc1ccccc1C(=O)OCOC(=O)c1ccc(SCCCO[N+](=O)[O-])cc1 | Dose-dependent effect | 0.15 | – | 99 | 99 | 2.4 | 61.7 | 45 | Dose-dependent effect | <50 | – | – |
| O=C(O)c1ccc(S(=O)(=O)CCCO[N+](=O)[O-])cc1 | Dose-dependent effect | 20 | <50 | – | – | – | – | – | – | – | – | – |
| CC(=O)Oc1ccccc1C(=O)OCOC(=O)c1ccc(CC(CO[N+](=O)[O-])O[N+](=O)[O-])cc1 (stereo not drawn) | Dose-dependent effect | 0.052 | – | 99 | 99 | 3.4 | 34.2 | 97 | Dose-dependent effect | <50 | – | – |
| CC(=O)Oc1ccccc1C(=O)OCOC(=O)c1ccc(OCC(CO[N+](=O)[O-])O[N+](=O)[O-])cc1 (stereo not drawn) | Dose-dependent effect | 0.041 | – | 99 | 99 | 5.4 | 22.4 | 140 | Dose-dependent effect | <50 | – | – |
| CC(=O)Oc1ccccc1C(=O)O [ASPIRIN] | – | – | – | 90 | 90 | 63 | – | 54 | Dose-dependent effect | – | – | – |
| CC(=O)Oc1ccccc1C(=O)OCOC(=O)c1ccc(CCCO[N+](=O)[O-])cc1 | Dose-dependent effect | 0.075 | – | 98 | 100 | 1.9 | 65.2 | 41 | Dose-dependent effect | <50 | – | – |
| O=C(O)c1ccc(OCCCO[N+](=O)[O-])cc1 | Dose-dependent effect | 0.62 | – | – | – | – | – | – | – | – | 66 | – |
| O=C(O)CCCCCCO[N+](=O)[O-] | Dose-dependent effect | 20 | <50 | – | – | – | – | – | – | – | – | – |
| CC(=O)Oc1ccccc1C(=O)OCOC(=O)CCCCC(CO[N+](=O)[O-])O[N+](=O)[O-] (stereo not drawn) | Dose-dependent effect | 0.52 | – | 99 | 99 | < 1 | 9.8 | – | Dose-dependent effect | <50 | – | 36 |
| CC(=O)Oc1ccccc1C(=O)OCOC(=O)c1ccccc1OCCCO[N+](=O)[O-] | Dose-dependent effect | 4 | – | 99 | 98 | < 1 | 5 | 163 | Dose-dependent effect | <50 | – | – |
| O=C(O)c1cccc(OCCCO[N+](=O)[O-])c1 | Dose-dependent effect | 3.8 | <50 | – | – | – | – | – | – | – | – | – |
| CC(=O)Oc1ccccc1C(=O)OCOC(=O)CCCCCO[N+](=O)[O-] | Dose-dependent effect | 1.2 | – | 99 | 99 | < 1 | 10.1 | – | Dose-dependent effect | <50 | – | 17 |
| CC(=O)Oc1ccccc1C(=O)OCOC(=O)c1cccc(CO[N+](=O)[O-])n1 | Dose-dependent effect | 0.82 | – | 84 | 60 | < 1 | 58 | 20 | Dose-dependent effect | <50 | – | – |
| O=C(O)c1ccc(SCC(CO[N+](=O)[O-])O[N+](=O)[O-])cc1 (stereo not drawn) | Dose-dependent effect | 0.27 | – | – | – | – | – | – | – | – | 56 | – |
| CC(=O)Oc1ccccc1C(=O)OCOC(=O)c1ccc([S+]([O-])CCCO[N+](=O)[O-])cc1 (stereo not drawn) | Dose-dependent effect | 0.47 | – | 98 | 90 | < 1 | 70.7 | 72 | Dose-dependent effect | <50 | – | – |
| CC(=O)Oc1ccccc1C(=O)OC(C)OC(=O)c1ccc(SCCCO[N+](=O)[O-])cc1 (stereo not drawn) | Dose-dependent effect | 0.14 | – | 98 | 99 | 4.4 | 29.4 | – | Dose-dependent effect | <50 | – | 27 |
| O=C(O)c1ccc(SCCCO[N+](=O)[O-])cc1 | Dose-dependent effect | 0.27 | – | – | – | – | – | – | – | – | 53 | – |
| O=C(O)c1ccc(OCC(CO[N+](=O)[O-])O[N+](=O)[O-])cc1 (stereo not drawn) | Dose-dependent effect | 0.28 | – | – | – | – | – | – | – | – | 67 | – |
| CC(=O)Oc1ccccc1C(=O)OCOC(=O)c1ccc(SCC(CO[N+](=O)[O-])O[N+](=O)[O-])cc1 (stereo not drawn) | Dose-dependent effect | 0.1 | – | 98 | 98 | 4.6 | 43 | 129 | Dose-dependent effect | <50 | – | – |
| O=C(O)c1cccc(CO[N+](=O)[O-])n1 | Dose-dependent effect | 12 | <50 | – | – | – | – | – | – | – | – | – |
| CC(=O)Oc1ccccc1C(=O)OCOC(=O)CCCC(CO[N+](=O)[O-])O[N+](=O)[O-] (stereo not drawn) | Dose-dependent effect | 0.39 | – | 99 | 99 | < 1 | 10.6 | – | Dose-dependent effect | <50 | – | 8.6 |
| O=C(O)c1ccc(CC(CO[N+](=O)[O-])O[N+](=O)[O-])cc1 (stereo not drawn) | Dose-dependent effect | 0.33 | <50 | – | – | – | – | – | – | – | – | – |
| O=C(O)c1ccccc1OCCCO[N+](=O)[O-] | Dose-dependent effect | 20 | <50 | – | – | – | – | – | – | – | – | – |
| CC(=O)Oc1ccccc1C(=O)OCOC(=O)c1cccc(OCCCO[N+](=O)[O-])c1 | Dose-dependent effect | 0.14 | – | 99 | 98 | 1.4 | 48.3 | 100 | Dose-dependent effect | <50 | – | – |
| CC(=O)Oc1ccccc1C(=O)OCOC(=O)c1ccc(S(=O)(=O)CCCO[N+](=O)[O-])cc1 | Dose-dependent effect | 0.36 | – | 98 | 70 | < 1 | 59.2 | 38 | Dose-dependent effect | <50 | – | – |
| O=C(O)c1ccc(CCCO[N+](=O)[O-])cc1 | Dose-dependent effect | 0.51 | <50 | – | – | – | – | – | – | – | – | – |
| CC(=O)Oc1ccccc1C(=O)OCOC(=O)CCCCCCO[N+](=O)[O-] | Dose-dependent effect | 1.6 | – | 99 | 100 | < 1 | 17.6 | – | Dose-dependent effect | <50 | – | 29 |
